Source: ChEMBL document CHEMBL4715825, “Synthesis and biological evaluations of marine oxohexadecenoic acids: PPARα/γ dual agonism and anti-diabetic target gene effects” (Eur J Med Chem, 2018)
Activity calls are given as the source filed them. No cut-off for these calls is given here.

Target: T1, Peroxisome proliferator-activated receptor alpha (Homo sapiens) (UniProt Q07869)
T1 sequence (whole entry): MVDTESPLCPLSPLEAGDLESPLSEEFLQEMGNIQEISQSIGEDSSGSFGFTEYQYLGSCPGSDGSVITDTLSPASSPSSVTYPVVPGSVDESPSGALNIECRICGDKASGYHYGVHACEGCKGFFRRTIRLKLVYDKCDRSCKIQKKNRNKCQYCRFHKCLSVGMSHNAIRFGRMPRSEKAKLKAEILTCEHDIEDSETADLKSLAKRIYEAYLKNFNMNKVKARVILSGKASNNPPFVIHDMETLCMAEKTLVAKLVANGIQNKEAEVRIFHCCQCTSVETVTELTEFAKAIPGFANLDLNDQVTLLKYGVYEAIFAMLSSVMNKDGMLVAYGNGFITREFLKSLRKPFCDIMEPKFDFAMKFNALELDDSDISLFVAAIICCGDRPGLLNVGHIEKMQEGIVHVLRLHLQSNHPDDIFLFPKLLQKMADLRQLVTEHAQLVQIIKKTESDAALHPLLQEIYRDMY
Experiment: Agonist activity at human PPARalpha in human HuH-7 cells assessed as increase in ACSL3 gene expression at 50 uM incubated for 24 hrs by SYBR-green based qPCR analysis
Format: cell-based
Details: filed as agonist
Summary of the method: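 Cells were seeded at 2×10^5 per well and treated 24 h later with compound in DMSO (final 0.1%). The next day, cells were washed and scraped into RLT buffer. RNA was isolated, and target gene mRNA was quantified by SYBR-green qPCR with specific primers.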

Activity: Active
Structure (SMILES): CCCCCCCC(=O)/C=C/CCCCCC(=O)O
